From ChEMBL document CHEMBL1139876, “Synthesis and study of L-dopa-glutathione codrugs as new anti-Parkinson agents with free radical scavenging properties” (J Med Chem, 2007) come the findings set out here.

≈ marks a conversion by molar mass, not a printed value. Calls of active or inactive are those of the source. No cut-off for these calls is given here.

A short description of data set [1]: Pro-oxidant effect on Fe(2+)/H2O2-induced deoxyribose degradation relative to control. The class given is functional. Summed up: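 Deoxyribose degradation induced by Fe(II)/H2O2 in a medium of deoxyribose, phosphate buffer, EDTA and H2O2 with no enzymatic activity. Compounds tested from 1 to 50 µM.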
Data set [2] has as its system Rattus norvegicus. Nature of the data set: Anxiolytic effect in Wistar rat assessed as […] in entries and time spent in open field center at 184.79 mg/kg, po after 1.5 hrs. The class given is functional, organism-based. Also on record: dose 184.79 mg/kg.
For the next data set, the species on record is Homo sapiens. Put plainly: Stability in human plasma assessed as half life of hydrolysis.
Data set [3] can be described thus: Solubility in 0.02 M phosphate buffer at pH 7.4. The class given is physicochemical. A digest of the protocol: (§1)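 Solubility in water and in buffers at pH 1.3, 5.0 and 7.4, determined by HPLC-UV peak areas correlated with known concentrations. Means of three experiments ± SD.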
The nature of data set [4]: Solubility in water. The class given is physicochemical. Summed up:
as §1

A short description of data set [5]: Partition coefficient, log P at pH 7.4 by saturation shake flask method. The class given is physicochemical. The note with it: octanol/water. A digest of the protocol: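 log P measured by saturation shake-flask in n-octanol/phosphate buffer, pH 7.4. Concentrations in each layer quantified by C18 reverse-phase HPLC-UV against known standards. Means of three experiments ± SD.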

Data set [6] is described as follows: Chemical stability assessed as half life of hydrolysis in 0.02 M phosphate buffer at pH 7.4. The class given is physicochemical. A digest of the protocol: (§2)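 Chemical hydrolysis at 37 °C at pH 1.3, 5.0 and 7.4. Codrug concentration followed over time; Kobs and t1/2 taken by regression from slopes of semilogarithmic concentration–time plots. Means of three experiments ± SD.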

The nature of data set [7]: Solubility in 0.02 M hydrochloric acid buffer at pH 1.3. The class given is physicochemical. A digest of the protocol:
as §1

Data set [8] can be described thus: Solubility in 0.02 M sodium acetate buffer at pH 5.0. The class given is physicochemical. A digest of the protocol:
as §1

Data set [9] can be described thus: Chemical stability assessed as half life of hydrolysis in 0.02 M hydrochloric acid buffer at pH 1.3. The class given is physicochemical. A digest of the protocol:
as §2

A short description of data set [10]: Chemical stability assessed as half life of hydrolysis in 0.02 M sodium acetate buffer at pH 5.0. The class given is physicochemical. A digest of the protocol:
as §2

Data set [11] in a line: Stability in rat plasma assessed as half life of hydrolysis. The class given is ADME, cell-free. Summed up:
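Enzymatic hydrolysis at 37 °C in 80% human or rat plasma containing 20% 0.02 M phosphate buffer, pH 7.4, monitoring release of L-dopa. Fitted to first-order kinetics to give Kobs and t1/2. Means of three experiments ± SD.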

Data set [12] deals with Rattus norvegicus. Nature of the data set: Induction of sustained release of dopamine levels in Wistar rat striatum at 184.79 mg/kg, po after 12 hrs. The class given is functional. A digest of the protocol:
(§3)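 Oral dosing to rats at doses equimolar to L-dopa. Striatal L-dopa and dopamine measured over time by HPLC with electrochemical detection. Mean ± SE; each experiment in triplicate.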

Data set [13] concerns Rattus norvegicus. Put plainly: Antioxidant activity assessed as decrease in SOD activity in Wistar rat plasma at 184.79 mg/kg, po after 1.5 hrs. The class given is functional. Summed up:
(§4)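 Rats dosed by oral gavage; plasma SOD and GPx activities measured 1.5 h after administration, expressed as units/(g Hb). Mean ± SE of five experiments; P < 0.05 vs L-dopa-treated group.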

In data set [14] the test system is Rattus norvegicus. Put plainly: Induction of sustained release of […] levels in Wistar rat striatum at 184.79 mg/kg, po after 12 hrs. The class given is functional. Summed up: as §3
For data set [15], the system named is Rattus norvegicus. Nature of the data set: Antioxidant activity assessed as increase in glutathione peroxidase activity in Wistar rat plasma at 184.79 mg/kg, po after 1.5 hrs. The class given is functional. Summed up:
as §4

For data set [16], the system named is Rattus norvegicus. Nature of the data set: Prolongation of plasma […] levels in Wistar rat at 184.79 mg/kg, po after 2 hrs. The class given is functional. A digest of the protocol: (§5)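 Plasma L-dopa concentration–time profile in rats after oral administration, with sampling up to 8 h. Mean ± SE; each experiment in triplicate.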
A short description of data set [17]: Plasma concentration in Wistar rat at 65.46 mg/kg, po after 2 hrs. Set-up: dose 65.46 mg/kg, route oral. The class given is ADME, organism-based. Summed up: as §5

For the compound `N[C@@H](CCC(=O)N[C@@H](CS)C(=O)NCC(=O)N[C@H](Cc1ccc(O)c(O)c1)C(=O)O)C(=O)O`, in [1], the outcome was inactive.

As to `COC(=O)[C@H](CCC(=O)N[C@@H](CS)C(=O)NCC(=O)N[C@H](Cc1ccc(O)c(O)c1)C(=O)OC)NC(C)=O`, the result in the data set on Rattus norvegicus [2] was Active.

Consider `N[C@H](Cc1ccc(O)c(O)c1)C(=O)N[C@@H](CCC(=O)N[C@@H](CS)C(=O)NCC(=O)O)C(=O)O`, for which the half-life in the data set filed under Homo sapiens is 0.222 h; in data set [6], 23.2 h; in data set [9], 40.4 h; in data set [10], 80.1 h; in [11], 4.1 min. In addition, the solubility in [3] was determined as 460 µg/mL (≈ 0.946 mM); in data set [4], 320 µg/mL (≈ 0.658 mM); in data set [7], 550 µg/mL (≈ 1.13 mM); in data set [8], 690 µg/mL (≈ 1.42 mM). Further, the log distribution coefficient (logD) in [5] turned out to be 0.8.

Turning to `N[C@@H](CCC(=O)N[C@@H](CS)C(=O)NCC(=O)N[C@@H](Cc1ccc(O)c(O)c1)C(=O)O)C(=O)O`, the half-life is 0.252 h in the data set listed under Homo sapiens; 12.2 h in data set [6]; 28.1 h in [9]; 57.3 h in data set [10]; 2.7 min in data set [11]. Further, the solubility stood at 1930 µg/mL (≈ 3.97 mM) in [3], 1800 µg/mL (≈ 3.7 mM) in data set [4], 2150 µg/mL (≈ 4.42 mM) in data set [7] and 1670 µg/mL (≈ 3.43 mM) in [8]. Further, in data set [5], the logD was 0.75.

On to `COC(=O)[C@H](CCC(=O)N[C@@H](CS)C(=O)NCC(=O)N[C@@H](Cc1ccc(O)c(O)c1)C(=O)OC)NC(C)=O` [listing 1 of 2 here], for which the Activity in the data set on Rattus norvegicus [12] is 40 pmol/kg; in the data set with Rattus norvegicus [13], 174.86 U/g.Hb; with Rattus norvegicus [14] it was 40 pmol/mg; with Rattus norvegicus [15], 847.78 U/g.Hb; with Rattus norvegicus [16], 105 µg/mL.

Regarding `COC(=O)CNC(=O)[C@H](CS)NC(=O)CC[C@H](NC(=O)[C@@H](Cc1ccc(O)c(O)c1)NC(C)=O)C(=O)OC`, the half-life in the data set listed under Homo sapiens was 0.0783 h; in data set [6], 15.1 h; in data set [9] it was 31 h; in data set [10] it was 69.3 h; in [11], 1.9 min. Also, the solubility was 3990 µg/mL (≈ 7.17 mM) in [3], 7890 µg/mL (≈ 14.2 mM) in data set [4], 2740 µg/mL (≈ 4.92 mM) in [7] and 3840 µg/mL (≈ 6.9 mM) in data set [8]. For the same compound, the Activity in the data set with Rattus norvegicus [12] was found to be 40 pmol/kg; in the data set on Rattus norvegicus [13] it was 200.59 U/g; with Rattus norvegicus [14], 40 pmol/mg; in the data set with Rattus norvegicus [15], 821 U/g.Hb; with Rattus norvegicus [16] it was 85 µg/mL. Besides, the result with Rattus norvegicus [2] was Active. In data set [5], this compound showed a logD of 0.94.

Take `COC(=O)[C@H](CCC(=O)N[C@@H](CS)C(=O)NCC(=O)N[C@@H](Cc1ccc(O)c(O)c1)C(=O)OC)NC(C)=O` [listing 2 of 2 here]: the half-life in the data set filed under Homo sapiens is 0.0533 h; in [6], 7.22 h; in data set [9], 20.1 h; in data set [10], 40.8 h. In addition, the solubility came to 25600 µg/mL (≈ 46.1 mM) in data set [3], 27000 µg/mL (≈ 48.6 mM) in data set [4], 35100 µg/mL (≈ 63.1 mM) in [7] and 25500 µg/mL (≈ 45.8 mM) in [8]. Further, in data set [5], the logD was 0.89.

With `N[C@@H](Cc1ccc(O)c(O)c1)C(=O)O` [LEVODOPA], the results for the Activity (with Rattus norvegicus [13]; in data set [1]; in the data set with Rattus norvegicus [15]) were 203.4 U/g.Hb, “Dose-dependent effect” and 795.6 U/g, respectively. In data set [17], this compound had a concentration at 2 h of 83 µg/mL.

As a reminder, the half-life is how long it takes for the measured level to halve. Broadly, the solubility is how much of the substance goes into solution per volume. What is called logD is lipophilicity at a set pH, counting ionised and neutral species. A high value points to higher lipophilicity.
